The source of these data is ChEMBL document CHEMBL2057147, “Synthesis and in vitro antitumor activity of novel scopoletin derivatives” (Bioorg Med Chem Lett, 2012).

The subject of assay [1] is MCF7. Kind of assay: Antiproliferative activity against human MCF7 cells after 72 hrs by crystal violet staining method. It is filed as functional, cell-based. The note with it: for IC50: MCF7, 72 h. In short, it runs like this:
(§1)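 Cells seeded at a known number in 96-well plates and exposed to increasing compound concentrations for 72 h; IC50 taken from the concentration–growth-inhibition data.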

Assay [2] deals with MDA-MB-231. In words: Antiproliferative activity against human MDA-MB-231 cells at 20 uM after 72 hrs by crystal violet staining method relative to control. It is filed as functional. An outline of the steps: (§2)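 Single-concentration growth inhibition in MCF-7 and MDA-MB 231 cells at 10 and 20 µM after 72 h, given as corrected treated/control percentage (T/C_corr %).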
The subject of assay [3] is MDA-MB-231. Kind of assay: Antiproliferative activity against human MDA-MB-231 cells after 72 hrs by crystal violet staining method. It is filed as functional, cell-based. To be noted: for IC50: MDA-MB-231, 72 h. In short, it runs like this:
as §1

Assay [4] has as its system HT-29. Kind of assay: Antiproliferative activity against human HT-29 cells after 72 hrs by crystal violet staining method. It is filed as functional, cell-based. To be noted: for IC50: HT-29, 72 h. In short, it runs like this:
as §1

Assay [5] deals with MCF7. Kind of assay: Antiproliferative activity against human MCF7 cells at 20 uM after 72 hrs by crystal violet staining method relative to control. It is filed as functional. An outline of the steps: as §2
For assay [6], the system named is HT-29. In words: Antiproliferative activity against human HT-29 cells at 1.25 to 20 uM up to 144 hrs by crystal violet staining method. It is filed as functional, cell-based. An outline of the steps:
(§3)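 Time course at 1.25, 2.5, 5, 10 and 20 µM, with growth inhibition read as corrected treated/control percentage (T/C_corr %) at several incubation times over about 140 h.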

For assay [7], the system named is U2OS. In words: Induction of apoptosis in human U2OS cells assessed as caspase3 activation at 10 uM after 24 hrs by fluorescence detection assay. It is filed as functional, cell-based.
The test system of assay [8] is MCF7. Kind of assay: Antiproliferative activity against human MCF7 cells at 1.25 to 20 uM up to 144 hrs by crystal violet staining method. It is filed as functional, cell-based. In short, it runs like this: as §3
Assay [9] concerns MCF7. Kind of assay: Ratio of scopoletin IC50 to compound IC50 for human MCF7 cells. It is filed as functional.
Assay [10] has as its system MCF7. In words: Cytostatic activity against human MCF7 cells at 20 uM after 72 hrs by crystal violet staining method relative to control. It is filed as functional. In short, it runs like this: as §2
Assay [11] concerns MDA-MB-231. Kind of assay: Ratio of scopoletin IC50 to compound IC50 for human MDA-MB-231 cells. It is filed as functional.
Assay [12] concerns MDA-MB-231. In words: Induction of apoptosis in human MDA-MB-231 cells assessed as caspase3 activation at 10 uM after 24 hrs by fluorescence detection assay. It is filed as functional, cell-based.
In assay [13] the test system is HT-29. Kind of assay: Ratio of scopoletin IC50 to compound IC50 for human HT-29 cells. It is filed as functional.
Assay [14] deals with MDA-MB-231. In words: Cytostatic activity against human MDA-MB-231 cells at 20 uM after 72 hrs by crystal violet staining method relative to control. It is filed as functional. An outline of the steps: as §2
The test system of assay [15] is MDA-MB-231. In words: Cytocidal activity against human MDA-MB-231 cells at 20 uM after 72 hrs by crystal violet staining method relative to control. It is filed as functional. In short, it runs like this: as §2
The subject of assay [16] is MCF7. In words: Cytocidal activity against human MCF7 cells at 20 uM after 72 hrs by crystal violet staining method relative to control. It is filed as functional. In short, it runs like this: as §2
The test system of assay [17] is MCF7. Kind of assay: Cytocidal activity against human MCF7 cells at 10 uM after 72 hrs by crystal violet staining method. It is filed as functional, cell-based. An outline of the steps:
as §2

Assay [18] has as its system MDA-MB-231. Kind of assay: Cytocidal activity against human MDA-MB-231 cells at 10 uM after 72 hrs by crystal violet staining method. It is filed as functional, cell-based. An outline of the steps:
as §2

By IC50 is commonly meant the point on the concentration scale where inhibition reaches its midpoint. A low value points to greater potency in that assay. As a reminder, the T/C is the result in the treated group divided by that in the control group, in per cent.

Calls of active or inactive are those of the source. The calls are words filed in the database; no cut-off is given here. Bounds are passed on as bounds.

As for `COc1cc2cc(NC(C)=O)c(=O)oc2cc1OCC(=O)Nc1ccc(C)cc1`, the IC50 in assay [1] is 19 µM; in assay [3] it was 13.9 µM; in assay [4] it was above 20 µM. In addition, the T/C in assay [2] and in assay [5] was below 50% throughout.

Consider `COc1ccc(NC(=O)COc2cc3oc(=O)c(NC(C)=O)cc3cc2OC)cc1OC`, for which the IC50 in [1] was 14.9 µM; in [3], 8.4 µM; in assay [4] it was above 20 µM. In addition, the T/C in assay [2] and in assay [5] was below 50% in each case.

Regarding `COc1cc2cc(NC(C)=O)c(=O)oc2cc1OCC(=O)Nc1ccc(C(C)(C)C)cc1`, the outcome in assay [6] and in assay [8] was Active. The outcome in assay [7] and in [12] was inactive. The values for the IC50 in assay [1], in assay [3] and in assay [4] were 3.9 µM, 4.5 µM and 4.3 µM, respectively. Further, the “Ratio IC50” value in assay [9], in assay [11] and in [13] was 12 throughout. For the same molecule, the T/C in assay [10] and in [14] was 0% each time.

Turning to `COc1cc2ccc(=O)oc2cc1OCC(=O)Nc1ccc(Cl)cc1`, the IC50 stood at 19.5 µM in [1], 19.3 µM in assay [3] and 18.1 µM in assay [4]. In addition, the T/C in [2] and in assay [5] was below 50% each time.

`O=c1[nH]cc(F)c(=O)[nH]1` [FLUOROURACIL]: it took 4.7 µM to reach half-maximal inhibition in assay [1] (IC50).

For the molecule `COc1cc2cc(NC(C)=O)c(=O)oc2cc1OCC(=O)Nc1cccc(C(C)=O)c1`, the outcome in assay [1], in [3] and in assay [4] was Active.

Regarding `COc1cc2ccc(=O)oc2cc1OCC(=O)Nc1ccc(C(C)(C)C)cc1`, the T/C in assay [15] and in assay [16] was below 0% in each case. Also, the IC50 is 10.1 µM in [1], 8.1 µM in [3] and 19.6 µM in assay [4].

With `COc1cc2ccc(=O)oc2cc1OCC(=O)Nc1ccc(F)c(Cl)c1`, the IC50 stood at 6.5 µM in assay [1], 6.3 µM in [3] and 7.6 µM in [4]. Further, the T/C in assay [2] and in assay [5] was below 50% each time. The “Ratio IC50” value in assay [9], in assay [11] and in assay [13] was 12 in each case. The result in assay [17] and in assay [18] was Active.

On to `COc1cc2cc(NC(C)=O)c(=O)oc2cc1OCC(=O)Nc1ccc(Cl)cc1`, for which the result in assay [1], in assay [3] and in assay [4] was Active.

`COc1cc2cc(NC(C)=O)c(=O)oc2cc1OCC(=O)Nc1ccc(F)cc1`: the outcome in assay [1], in assay [3] and in [4] was Active.

For `COc1ccccc1NC(=O)COc1cc2oc(=O)c(NC(C)=O)cc2cc1OC`, the figures for the IC50 in assay [1], in assay [3] and in assay [4] were 17.9 µM, 14.7 µM and 19.1 µM, respectively. Further, the T/C in [2] and in assay [5] was below 50% in each case.

With `COc1cc2ccc(=O)oc2cc1O` [SCOPOLETIN], the IC50 in assay [1], in assay [3] and in assay [4] was above 100 µM throughout.
